# In ChEMBL document CHEMBL1649574, “Prevalence and characterization of heterogeneous vancomycin-intermediate Staphylococcus aureus isolates from 14 cities in China” (2009):
# Tests used:
# Format in all cases: functional
# Staphylococcus aureus [1] = assay: Antimicrobial activity against SCCmec type III vancomycin-intermediate Staphylococcus aureus isolate 15b52 by agar dilution method
# In short: (§1)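 Agar-dilution MICs were measured on a subset of 200 blood MRSA isolates from China. Agents: oxacillin, rifampin, gentamicin, levofloxacin, erythromycin, vancomycin, teicoplanin, tigecycline, ceftobiprole and linezolid. Phenotype came from the PAP-AUC ratio of each isolate to S. aureus Mu3 (VSSA <0.9; hVISA 0.9 to 1.3; VISA ≥1.3), read on BHI agar with 0 to 8.0 mg/liter vancomycin after 48 h at 35°C.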
# Staphylococcus aureus [2] = assay: Antimicrobial activity against SCCmec type III vancomycin-intermediate Staphylococcus aureus isolate b6k7974 by agar dilution method; in short: as §1
# Staphylococcus aureus [3] = assay: Antimicrobial activity against vancomycin-susceptible Staphylococcus aureus assessed as growth inhibition at 4 times MIC; parameters: scale not given: the % may be the effect or the level left
# Staphylococcus aureus [4] = assay: Antimicrobial activity against heterogeneous vancomycin-intermediate Staphylococcus aureus assessed as growth inhibition at 0.125 times MIC; parameters: scale not given: the % may be the effect or the level left
# Staphylococcus aureus [5] = assay: Antimicrobial activity against heterogeneous vancomycin-intermediate Staphylococcus aureus by agar dilution method; in short: as §1
# Staphylococcus aureus [6] = assay: Antimicrobial activity against SCCmec type II vancomycin-intermediate Staphylococcus aureus isolate 4sy32 by agar dilution method; in short: as §1
# Staphylococcus aureus [7] = assay: Antimicrobial activity against heterogeneous vancomycin-intermediate Staphylococcus aureus assessed as growth inhibition at 0.5 times MIC; parameters: scale not given: the % may be the effect or the level left
# Staphylococcus aureus [8] = assay: Antimicrobial activity against heterogeneous vancomycin-intermediate Staphylococcus aureus assessed as growth inhibition at 0.25 times MIC; parameters: scale not given: the % may be the effect or the level left
# Staphylococcus aureus [9] = assay: Antimicrobial activity against SCCmec type III vancomycin-intermediate Staphylococcus aureus isolate gs07022 by agar dilution method; in short: as §1
# Staphylococcus aureus [10] = assay: Antimicrobial activity against heterogeneous vancomycin-intermediate Staphylococcus aureus assessed as susceptible isolates by agar dilution method
# In short: (§2)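 MICs by agar dilution for all 200 MRSA blood isolates (oxacillin, rifampin, gentamicin, levofloxacin, erythromycin, vancomycin, teicoplanin, tigecycline, ceftobiprole, linezolid). Isolates were grouped by PAP-AUC ratio against S. aureus Mu3: below 0.9 VSSA, 0.9 to 1.3 hVISA, 1.3 or more VISA.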
# Staphylococcus aureus [11] = assay: Antimicrobial activity against vancomycin-susceptible Staphylococcus aureus assessed as growth inhibition at 0.25 times MIC; parameters: scale not given: the % may be the effect or the level left
# Staphylococcus aureus [12] = assay: Antimicrobial activity against heterogeneous vancomycin-intermediate Staphylococcus aureus assessed as growth inhibition at 2 times MIC; parameters: scale not given: the % may be the effect or the level left
# Staphylococcus aureus [13] = assay: Antimicrobial activity against SCCmec type III vancomycin-intermediate Staphylococcus aureus isolate gz06040 by agar dilution method; in short: as §1
# Staphylococcus aureus [14] = assay: Antimicrobial activity against SCCmec type III vancomycin-intermediate Staphylococcus aureus isolate b5k3578 by agar dilution method; in short: as §1
# Staphylococcus aureus [15] = assay: Antimicrobial activity against vancomycin-susceptible Staphylococcus aureus assessed as growth inhibition at 16 times MIC; parameters: scale not given: the % may be the effect or the level left
# Staphylococcus aureus [16] = assay: Antimicrobial activity against vancomycin-susceptible Staphylococcus aureus by agar dilution method; in short: as §1
# Staphylococcus aureus [17] = assay: Antimicrobial activity against SCCmec type III vancomycin-intermediate Staphylococcus aureus isolate gz07030 by agar dilution method; in short: as §1
# Staphylococcus aureus [18] = assay: Antimicrobial activity against heterogeneous vancomycin-intermediate Staphylococcus aureus assessed as growth inhibition at 4 times MIC; parameters: scale not given: the % may be the effect or the level left
# Staphylococcus aureus [19] = assay: Antimicrobial activity against vancomycin-intermediate Staphylococcus aureus by agar dilution method; in short: as §1
# Staphylococcus aureus [20] = assay: Antimicrobial activity against SCCmec type III vancomycin-intermediate Staphylococcus aureus isolate b6k1642 by agar dilution method; in short: as §1
# Staphylococcus aureus [21] = assay: Antimicrobial activity against SCCmec type III vancomycin-intermediate Staphylococcus aureus isolate b3k5923 by agar dilution method; in short: as §1
# Staphylococcus aureus [22] = assay: Antimicrobial activity against SCCmec type II vancomycin-intermediate Staphylococcus aureus isolate 4sy39 by agar dilution method; in short: as §1
# Staphylococcus aureus [23] = assay: Antimicrobial activity against SCCmec type III vancomycin-intermediate Staphylococcus aureus isolate sh07043 by agar dilution method; in short: as §1
# Staphylococcus aureus [24] = assay: Antimicrobial activity against vancomycin-susceptible Staphylococcus aureus assessed as growth inhibition at 2 times MIC; parameters: scale not given: the % may be the effect or the level left
# Staphylococcus aureus [25] = assay: Antimicrobial activity against heterogeneous vancomycin-susceptible Staphylococcus aureus assessed as susceptible isolates by agar dilution method; in short: as §2
# Staphylococcus aureus [26] = assay: Antimicrobial activity against SCCmec type III vancomycin-intermediate Staphylococcus aureus isolate gz06051 by agar dilution method; in short: as §1
# Staphylococcus aureus [27] = assay: Antimicrobial activity against SCCmec type II vancomycin-intermediate Staphylococcus aureus isolate b2k4781 by agar dilution method; in short: as §1
# Staphylococcus aureus [28] = assay: Antimicrobial activity against SCCmec type III vancomycin-intermediate Staphylococcus aureus isolate b5k3529 by agar dilution method; in short: as §1
# Staphylococcus aureus [29] = assay: Antimicrobial activity against SCCmec type III vancomycin-intermediate Staphylococcus aureus isolate b4k6307 by agar dilution method; in short: as §1
# Staphylococcus aureus [30] = assay: Antimicrobial activity against vancomycin-susceptible Staphylococcus aureus assessed as growth inhibition at 0.125 times MIC; parameters: scale not given: the % may be the effect or the level left
# Staphylococcus aureus [31] = assay: Antimicrobial activity against SCCmec type III vancomycin-intermediate Staphylococcus aureus isolate b2k3421 by agar dilution method; in short: as §1
# Staphylococcus aureus [32] = assay: Antimicrobial activity against SCCmec type III vancomycin-intermediate Staphylococcus aureus isolate 11b091 by agar dilution method; in short: as §1
# Staphylococcus aureus [33] = assay: Antimicrobial activity against SCCmec type II vancomycin-intermediate Staphylococcus aureus isolate 6zjsau7 by agar dilution method; in short: as §1
# Staphylococcus aureus [34] = assay: Antimicrobial activity against SCCmec type III vancomycin-intermediate Staphylococcus aureus isolate b3k2345 by agar dilution method; in short: as §1
# Staphylococcus aureus [35] = assay: Antimicrobial activity against SCCmec type II vancomycin-intermediate Staphylococcus aureus isolate 07b63 by agar dilution method; in short: as §1
# Staphylococcus aureus [36] = assay: Antimicrobial activity against SCCmec type III vancomycin-intermediate Staphylococcus aureus isolate zj07028 by agar dilution method; in short: as §1
# Staphylococcus aureus [37] = assay: Antimicrobial activity against SCCmec type III vancomycin-intermediate Staphylococcus aureus isolate 13b16 by agar dilution method; in short: as §1
# Staphylococcus aureus [38] = assay: Antimicrobial activity against heterogeneous vancomycin-intermediate Staphylococcus aureus assessed as intermediate isolates by agar dilution method; in short: as §2
# Staphylococcus aureus [39] = assay: Antimicrobial activity against SCCmec type II vancomycin-intermediate Staphylococcus aureus isolate sh06024 by agar dilution method; in short: as §1
# Staphylococcus aureus [40] = assay: Antimicrobial activity against SCCmec type III vancomycin-intermediate Staphylococcus aureus isolate xa07029 by agar dilution method; in short: as §1
# Staphylococcus aureus [41] = assay: Antimicrobial activity against heterogeneous vancomycin-intermediate Staphylococcus aureus assessed as growth inhibition at 16 times MIC; parameters: scale not given: the % may be the effect or the level left
# Staphylococcus aureus [42] = assay: Antimicrobial activity against SCCmec type IV vancomycin-intermediate Staphylococcus aureus isolate 06b41 by agar dilution method; in short: as §1
# Staphylococcus aureus [43] = assay: Antimicrobial activity against SCCmec type III vancomycin-intermediate Staphylococcus aureus isolate 5zjsau3 by agar dilution method; in short: as §1
# Staphylococcus aureus [44] = assay: Antimicrobial activity against heterogeneous vancomycin-susceptible Staphylococcus aureus assessed as intermediate isolates by agar dilution method
# Staphylococcus aureus [45] = assay: Antimicrobial activity against vancomycin-susceptible Staphylococcus aureus assessed as growth inhibition at 0.5 times MIC; parameters: scale not given: the % may be the effect or the level left
# Staphylococcus aureus [46] = assay: Antimicrobial activity against heterogeneous vancomycin-intermediate Staphylococcus aureus assessed as growth inhibition at MIC; parameters: scale not given: the % may be the effect or the level left
# Staphylococcus aureus [47] = assay: Antimicrobial activity against SCCmec type III vancomycin-intermediate Staphylococcus aureus isolate bd4768 by agar dilution method; in short: as §1
# Staphylococcus aureus [48] = assay: Antimicrobial activity against vancomycin-susceptible Staphylococcus aureus assessed as growth inhibition at MIC; parameters: scale not given: the % may be the effect or the level left
structure (smiles),measurement,setting,value
CN(C)c1cc(NC(=O)CNC(C)(C)C)c(O)c2c1C[C@H]1C[C@H]3[C@H](N(C)C)C(O)=C(C(N)=O)C(=O)[C@@]3(O)C(O)=C1C2=O [TIGECYCLINE],MIC,Staphylococcus aureus [1],0.25 µg/mL
same,MIC,Staphylococcus aureus [2],0.25 µg/mL
same,Activity,Staphylococcus aureus [3],100%
same,Activity,Staphylococcus aureus [4],44.4%
same,MIC50,Staphylococcus aureus [5],0.25 µg/mL
same,MIC90,Staphylococcus aureus [5],0.25 µg/mL
same,MIC,Staphylococcus aureus [6],0.25 µg/mL
same,Activity,Staphylococcus aureus [7],100%
same,Activity,Staphylococcus aureus [8],92.6%
same,MIC,Staphylococcus aureus [9],0.25 µg/mL
same,Activity,Staphylococcus aureus [10],100%
same,Activity,Staphylococcus aureus [11],90.2%
same,Activity,Staphylococcus aureus [12],100%
same,MIC,Staphylococcus aureus [13],0.125 µg/mL
same,MIC,Staphylococcus aureus [14],0.25 µg/mL
same,Activity,Staphylococcus aureus [15],100%
same,MIC50,Staphylococcus aureus [16],0.125 µg/mL
same,MIC90,Staphylococcus aureus [16],0.25 µg/mL
same,MIC,Staphylococcus aureus [17],0.125 µg/mL
same,Activity,Staphylococcus aureus [18],100%
same,MIC,Staphylococcus aureus [19],0.25 µg/mL
same,MIC,Staphylococcus aureus [20],0.25 µg/mL
same,MIC,Staphylococcus aureus [21],0.032 µg/mL
same,MIC,Staphylococcus aureus [22],0.25 µg/mL
same,MIC,Staphylococcus aureus [23],0.25 µg/mL
same,Activity,Staphylococcus aureus [24],100%
same,Activity,Staphylococcus aureus [25],100%
same,MIC,Staphylococcus aureus [26],0.25 µg/mL
same,MIC,Staphylococcus aureus [27],0.125 µg/mL
same,MIC,Staphylococcus aureus [28],0.125 µg/mL
same,MIC,Staphylococcus aureus [29],0.064 µg/mL
same,Activity,Staphylococcus aureus [30],54.3%
same,MIC,Staphylococcus aureus [31],0.125 µg/mL
same,MIC,Staphylococcus aureus [32],0.125 µg/mL
same,MIC,Staphylococcus aureus [33],0.25 µg/mL
same,MIC,Staphylococcus aureus [34],0.064 µg/mL
same,MIC,Staphylococcus aureus [35],0.5 µg/mL
same,MIC,Staphylococcus aureus [36],0.5 µg/mL
same,MIC,Staphylococcus aureus [37],0.125 µg/mL
same,Activity,Staphylococcus aureus [38],0%
same,MIC,Staphylococcus aureus [39],0.125 µg/mL
same,MIC,Staphylococcus aureus [40],0.25 µg/mL
same,Activity,Staphylococcus aureus [41],100%
same,MIC,Staphylococcus aureus [42],0.25 µg/mL
same,MIC,Staphylococcus aureus [43],0.25 µg/mL
same,Activity,Staphylococcus aureus [44],0%
same,Activity,Staphylococcus aureus [45],100%
same,Activity,Staphylococcus aureus [46],100%
same,MIC,Staphylococcus aureus [47],0.125 µg/mL
same,Activity,Staphylococcus aureus [48],100%
